Reference: the EternaBench riboswitch data

Tested on: MS2 coat protein
Assay: apparent Kd, MS2 coat protein; higher = weaker binding; RNA-MaP array; FMN 200 µM where present
Procedure, shortened: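 The titrant was SNAP-549-labelled MS2 coat protein, run from 0.7 or 1.5 nM in doubling steps to 3 µM. It was applied to designs transcribed by stalled E. coli RNA polymerase on Illumina sequencing-chip clusters, without ligand first and then with constant ligand, in 100 mM Tris-HCl pH 7.5, 80 mM KCl, 4 mM MgCl2, BSA, DTT, yeast tRNA and Tween-20. The apparent Kd is the median of filtered per-cluster binding-curve fits, with green signal normalised to red-channel RNA signal and control-cluster median Fmax.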

[1] = designed as: ON switch for flavin mononucleotide, no ligand
[2] = ligand present: flavin mononucleotide, designed as: ON switch for flavin mononucleotide
[3] = designed as: OFF switch for flavin mononucleotide, no ligand
[4] = ligand present: flavin mononucleotide, designed as: OFF switch for flavin mononucleotide

Sequence | apparent Kd [1] | apparent Kd [2] | apparent Kd [3] | apparent Kd [4]
UUGAUAAAUUAGAAGGCGAGAUAAAAUACAAUAAACAUGAGGAUCACCCAUGUGUACCCAUGUUUUGAGGAUAUAGACAUUUAU | 922 nM | 399 nM |  | 
UUGAUAUUGUAAGGAUAUACUCUGUGAUGAAGAGUAGAAGGUACUUACAUGAGGAUCACCCAUGUUUAACGAGAUACUAAUCGU | 48.9 nM | 20 nM |  | 
UUGAUUAUACAAGGAUAUCAAUUGUAUACAAGUCAUACAUGAGGAUCACCCAUGUUUUAUUUUUUUGAGAAGGUGUAUUGUCAG | 38.9 nM | 24 nM |  | 
UUGCACGUCGUAGGAUAUGUAGGAUAUUCCUACAUGAGGAUCACCCAUGUUGACAUGGAAGAAGGACAGAAGGACGAUGUCCAU | 686 nM | 10.9 nM |  | 
UUGCAGUCAUCAGGAUAUAGUAUUACGGCCAUUUAUAUUUUCAUACAUGAGGAUCACCCAUGUCGCUAGAAGGGAUUAUCGAUU |  |  | 47.7 nM | 43 nM
UUGCGACAUGAGGAUCACCCAUGUCAGGAUAUAUUGUAGAAACUGGUUGCGACCAGGCGUAGAAGGGACAUGGC |  |  | 28.6 nM | 37.7 nM
UUGCGGUAGGAGAAGGACAGAGGCUUCAUUACAUACAUGAGGAUCACCCAUGUAGGAUAUCCUACCUAACGCGGACUCCUCCUG |  |  | 10.7 nM | 20.1 nM
UUGCGGUAGGAGAAGGACAGAGGCUUCAUUACAUACAUGAGGAUCACCCAUGUAGGAUAUCCUACCUAACGCGGCCUCCUCCUG |  |  | 11.1 nM | 19.8 nM
UUGCGGUCAGGAUAUGCAUGGCGGGACUUGCGUCGUGGCGUGGAGAAGGGACAUGAGGAUCACCCAUGUGGAGC |  |  | 54.5 nM | 59.9 nM
UUGGACAUCGUAGGAUAUGUAGGAUAUUCCUACAUGAGGAUCACCCAUGUUGACAUGGAAGAAGGACAGAAGGACGAUGUCCAU | 207 nM | 4.12 nM |  | 
UUGGACGUCGUAGGAUAUGUAGGAUACUCCUACAUGAGGAUCACCCAUGUUGACAUGGAAGAAGGACAGAAGGACGAUGUCCAU | 753 nM | 50.5 nM |  | 
UUGGACGUCGUAGGAUAUGUAGGAUAUUCCUACAUGAGGAUCACCCAUGUUGACAUGGAAGAAGGACAAAAGGACGAUGUCCAU | 377 nM | 9.05 nM |  | 
UUGGACGUCGUAGGAUAUGUAGGAUAUUCCUACAUGAGGAUCACCCAUGUUGACAUGGAAGAAGGACAGAAGAACGAUGUCCAU | 161 nM | 4.92 nM |  | 
UUGGACGUCGUAGGAUAUGUAGGAUAUUCCUACAUGAGGAUCACCCAUGUUGACAUGGAAGAAGGACAGAAGGACGCUGUCCAU | 576 nM | 8.85 nM |  | 
UUGGACGUCGUAGGAUAUGUAGUAUAUUCCUACAUGAGGAUCACCCAUGUUGACAUGGAAGAAGGACAGAAGGACGAUGUCCAU | 6.54 nM | 5.01 nM |  | 
UUGGCCGUCGUAGGAUAUGUAGGAUAUUCCUACAUGAGGAUCACCCAUGUUGACAUGGAAGAAGGACAGAAGGACGAUGUCCAU | 365 nM | 4.87 nM |  | 
UUGGGCGUCGUAGGAUAUGUAGGAUAUUCCUACAUGAGGAUCACCCAUGUUGACAUGGAAGAAGGACAGAAGGACGAUGUCCAU | 278 nM | 4.67 nM |  | 
UUGGUAUUCGUAGGAUAUCUGUCGCCACCGUGUGGAGAAGGACGAACAUGAGGAUCACCCAUGUAUCAUGGUGUGGGCGUUGUC |  |  | 100 nM | 106 nM
UUGGUGUACGUAGGAUAUGUAGGAUAUUCCUACAUGAGGAUCACCCAUGUUUACAUGGAAGAAGGACAGAAGGACGUGCACCAU | 1280 nM | 15.2 nM |  | 
UUGUACAUUCGAGGAUAUCGGAGAGAGAUCAUUCGAGAAGGCGAUUCAUGAUGUAUUAUCCUGGACAUGAGGAUCACCCAUGUA | 111 nM | 65.9 nM |  | 
UUGUAGGAGACAGGAUAUGUACGGAAGGUUCACGUACAUGAGGAUCACCCAUGUCCAGACUUCAGACAGAAGGGUCACCAGGUG | 113 nM | 17.2 nM |  | 
UUGUGCUGAGAGAAGGUUCAAACUACAUAUUGCGCACAUGAGGAUCACCCAUGUUGGUGAAUAAGAAAGGAUAUUUUACUGUAU |  |  | 244 nM | 184 nM
UUGUUAAAUGAAGGAUAUACUUAACAUGAGGAUCACCCAUGUGGUGUUGUGAGUGAGUGAGUUUAGUAGAAGGUCAAUUCUUUU |  |  | 229 nM | 232 nM
UUGUUACAUGAGGAUCACCCAUGUGAGGAUAUGUGUAUCCCUAAAAAAGUGUGGGACCACAGAAGGUACUUGGA |  |  | 54.6 nM | 68.1 nM
UUGUUAUAUGUAGGAUAUGCAUAUUAUUAUUAUGCAGAAGGACAUGAGGAUCACCCAUGUAUAUUAUUAUUAUAUAUUAUAUAU |  |  | 28.3 nM | 41.6 nM
UUGUUCCAUGUAGGAUAUGCAUAUUCUUAUUAUGCAGAAGGACAUGAGGAUCACCCAUGUAUGUUAUUAUUAUAUGUUACAUGU |  |  | 72.3 nM | 392 nM
UUUAAACAUGAGGAUCACCCAUGUUUUUUUAUGGGAGGAUAUCUAAGUUAAUUAUAUUAAGGAGAAGGCCUAUUUU | 146 nM | 26.7 nM |  | 
UUUAAAGGCACAUGAGGAUCACCCAUGUCCGGUACUAACAGACAGGAUAUGCAAGAUCCACUCAUGCAGAAGGGUCUGGCUUUU | 463 nM | 79.7 nM |  | 

Sequence | apparent Kd [1] | apparent Kd [2] | apparent Kd [3] | apparent Kd [4]
UUUAACUGCUAGAAGGGUGACAUGAGGAUCACCCAUGUGCUAGGCGUGCAUAAGCACCCUUAGCCACAGGAUAUAGUAGUUGAC | 112 nM | 64.5 nM |  | 
UUUAAUUAGUAGAAGGACGGAGAGUAAGAAGUCGUAGGAUAUACAUAAGACAUGAGGAUCACCCAUGUGUGUAUGUUGGGUAGG |  |  | 6.57 nM | 7.72 nM
UUUAAUUUAAUUAAGAUCACAUGAGGAUCACCCAUGUAUAUAUAGGAUAUCAGCUCGAAUAGAGCUGAGAAGGAUAUAUACAUA |  |  | 69.3 nM | 36.2 nM
UUUACAUGAGGAUCACCCAUGUCUGUCACACGGAGGUGCAAUCAGGAUAUGAUCUCAAGAAUGAAUUAGAAGGGAUAGGGAGGG | 187 nM | 234 nM |  | 
UUUACUUACGAAGGAUAUGGUUACAUGAGGAUCACCCAUGUAUGUAUAAUGAUCUAGUAUUUUAACCAGAAGGUCGUGAUUAUU |  |  | 39.3 nM | 64.6 nM
UUUAUAUUCAGAGGAUAUUGAUGUUGUAUUUUACAAGAAGGCUGUUUGUUUUGUAAUGUUAUUAUACAUGAGGAUCACCCAUGU | 20.6 nM | 17.3 nM |  | 
UUUAUGUCAGGAUAUACAUGAGGAUCACCCAUGUAUAUCUUAAAGUAUACAUGGAAAUGUAGAAGGGACGUCCU |  |  | 15.1 nM | 17.1 nM
UUUAUUAGUUAGAAGGCUUGAUGAAUUACAAUGGACAUGAGGAUCACCCAUGUGUAUUCAUGUCAAGAGGAUAUAGUCAUAUAU | 39.1 nM | 17.7 nM |  | 
UUUAUUUCGGCAGGAUAUACAUGUAUAUAUAUUCCCUCAUAUCUUAUUACAUGAGGAUCACCCAUGUAGAAGGGCCUUCUUCUC |  |  | 206 nM | 160 nM
UUUAUUUUUAGAGGAUAUAUUGUGUGUGAGAGAAUAGAAGGCUAAACAUACAUGAACAUGAGGAUCACCCAUGUCACCCAUGUU | 78.2 nM | 54.9 nM |  | 
UUUCAGUCAGGAUAUCGUUAAUUUAAUUGUUUGUUUUAGUUCGAGAAGGGACAUGAGGAUCACCCAUGUAAUUU |  |  | 33.1 nM | 51.3 nM
UUUCCACAUGAGGAUCACCCAUGUGAGGAUAUGGAGCGCGACCGCGCGGUCGCGUACACCAGAAGGCGCAUGAU |  |  | 31.9 nM | 91 nM
UUUCCGCGAGGAUAUACGGGCUGUGCUUUUCAUUUCUUACAACAUGAGGAUCACCCAUGUAGAAGGUGCUUCUU |  |  | 208 nM | 196 nM
UUUCGGCAUGUAGGAUAUGGAUCCGAUUAGGAUUUAGAAGGACAUGAGGAUCACCCAUGUGCAUUUAAUUGGUCAUUACCGUUU |  |  | 58.5 nM | 95.2 nM
UUUCUGUGAGGAUAUCAGUAGUAAAUAAAUAAAAUUACUACUGAGAAGGCACAUGAGGAUCACCCAUGUUCCUU |  |  | 12.2 nM | 29.7 nM
UUUGACCUAGGAUAUACAUGAGGAUCACCCAUGUUCCGGUGGGUUAACGACAACCUCAGUAGAAGGAGGAGCUU |  |  | 31.8 nM | 58.9 nM
UUUGACGUCGUAGGAUAUGUAGGAUAUUCCUACAUGAGGAUCACCCAUGUUGACAUGGAAGAAGGACAGAAGGACGAUGUCCAU | 304 nM | 5.56 nM |  | 
UUUGAUGUUGAGGAUAUGCUUUUUUUUAUUAUAGCAGAAGGCGAUACAUGAGGAUCACCCAUGUUCAUGGCUUU |  |  | 12.8 nM | 15.5 nM
UUUGCAUGACGAGGAUAUCAUUUAUUUCUUGAUUGAGAAGGCGUUCUUUUUAAUACCUAACAUGAGGAUCACCCAUGUGACAGU | 17.9 nM | 13.2 nM |  | 
UUUGUAAUGUCAGGAUAUAUUAUAAGUCAGACUGUAGAAGGGAUAAUUAUACUCAUGUACAUGAGGAUCACCCAUGUUAAAUAU | 97.1 nM | 53.2 nM |  | 
UUUGUUGUUGUGAGGAUAUCGUUGAUUUUUUGAAACGAGAAGGCACAUGAGGAUCACCCAUGUUUGUUGUUGGU |  |  | 66.2 nM | 248 nM
UUUGUUUAUGUGAGGAUAUACUGUUUGUAUUGAUUGUAGAAGGUACAUGAGGAUCACCCAUGUUUUGUAUUUAU |  |  | 18.8 nM | 19.4 nM
UUUGUUUGCGGAGGAUAUAUAAGUGGAUCACCCAUAGAAGGCCGAACAUGAGGAUCACCCAUGUUACAUGAGGAUCACCCAUGU |  |  | 45.8 nM | 51.5 nM
UUUUAACAUGAGGAUCACCCAUGUGAGGAUAUCGAAAUUUAUAUUAAUAUUAAUAAAACGAGAAGGCACAUUUU |  |  | 82.2 nM | 90.1 nM
UUUUAACAUGAGGAUCACCCAUGUGAGGAUAUCGAAAUUUAUAUUAAUAUUAAUAAAUCGAGAAGGCACAUUUU |  |  | 117 nM | 127 nM
UUUUAACAUGAGGAUCACCCAUGUGAGGAUAUCGAAAUUUAUAUUAAUAUUAUUAUAUCGAGAAGGCACAUUUU |  |  | 92.3 nM | 91.3 nM
UUUUAACAUGAGGAUCACCCAUGUGAGGAUAUCGAAAUUUAUAUUAAUAUUAUUUAAACGAGAAGGCACAUUUU |  |  | 65.2 nM | 87 nM
